The nature of assay [1]: Inhibition of trypsin-like activity of proteasome by fluorogenic assay. It counts as subcellular.
The nature of assay [2]: Inhibition of chymotrypsin-like activity of proteasome by fluorogenic assay. It counts as subcellular. In short, it runs like this:
(§1)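 Purified rabbit 20S proteasome; CT-L activity measured by fluorogenic assay. Compounds were first screened for % CT-L inhibition, then dose-response runs gave IC50.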

Assay [3] is described as follows: Inhibition of chymotrypsin-like activity of proteasome at 10 uM by fluorogenic assay. It counts as subcellular. The procedure, abridged:
as §1

Assay [4] can be described thus: Inhibition of trypsin-like activity of proteasome at 10 uM by fluorogenic assay. It counts as subcellular.
The species named for assay [5] is Oryctolagus cuniculus. The assay can be described thus: Irreversible inhibition of rabbit 20S proteasome activity at 10 uM after 30 mins measured after 0.5 to 18 hrs of dialysis. The procedure, abridged:
(§2)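 Compound at 10 μM or 0.1% DMSO was preincubated with 1.5 nM rabbit 20S proteasome in 50 mM Tris-HCl pH 7.6 for 30 min at room temperature. Mixtures were dialysed (3500 MWCO) against the same buffer at 4 °C and sampled at 0, 0.5, 1, 4, 8 and 18 h. CT-L activity was normalized to DMSO control.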

The species named for assay [6] is Oryctolagus cuniculus. The assay can be described thus: Inhibition of rabbit 20S proteasome activity at 10 uM after 30 mins. In short, it runs like this: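 Purified rabbit 20S proteasome (1.5 nM final) was preincubated with compound at 10 μM, or 0.1% DMSO vehicle, in 50 mM Tris-HCl pH 7.6 at room temperature for 30 min. Chymotrypsin-like activity was then read by fluorogenic assay before dialysis (t = 0) and normalized to the DMSO control.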

A short description of assay [7]: Inhibition of chymotrypsin-like activity of proteasome in human MDA-MB-468 cells after 11 hrs by fluorogenic assay in whole cell extracts. Particulars: MDA-MB-468, 11 h.
Assay [8] relates to MDA-MB-468. Kind of assay: Antiproliferative activity against human MDA-MB-468 cells after 11 hrs by MTT assay. It counts as functional, cell-based. Particulars: MDA-MB-468, 11 h. The procedure, abridged:
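MDA-MB-468 human breast cancer cells grown in DMEM with 10% FCS and penicillin/streptomycin at 37 °C, 5% CO₂. Cells plated, attached overnight, then exposed to varying compound concentrations or vehicle (DMSO) for 11 h.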
Background: Formazan colour is commonly taken as a measure of viable cells.

Assay [9] deals with MDA-MB-468. Kind of assay: Inhibition of chymotrypsin-like activity of proteasome in human MDA-MB-468 cells assessed as accumulation of ubiquitinated cellular proteins after 11 hrs by Western blotting. The procedure, abridged:
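MDA-MB-468 cells (DMEM, 10% FCS, 37 °C, 5% CO2) given varying concentrations or DMSO for 11 h, then lysed in NP-40 buffer. Lysate (30 μg) was run on SDS-PAGE, transferred to nitrocellulose, probed with anti-ubiquitin, and detected by ECL.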
A general note: In western blotting, separated proteins are transferred to a membrane and probed.

Assay [10] can be described thus: Inhibition of chymotrypsin-like activity of proteasome in human MDA-MB-468 cells after 48 hrs. The procedure, abridged: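 MDA-MB-468 cells grown in DMEM with 10% FCS, penicillin/streptomycin, at 37 °C in 5% CO2. They were exposed to a range of concentrations or DMSO vehicle for 48 h, lysed in Tris pH 8.0/EDTA/NaCl/0.5% NP-40 for 30 min at 4 °C, and spun at 12000g. CT-L activity was read fluorogenically on 5 μg lysate, with lysate replacing purified proteasome.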

Assay [11] is described as follows: Inhibition of chymotrypsin-like activity of proteasome in human MDA-MB-231 cells after 48 hrs. In short, it runs like this:
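MDA-MB-231 cells exposed to a range of concentrations or DMSO vehicle for 48 h, then lysed (Tris pH 8.0, EDTA, NaCl, 0.5% NP-40). CT-L activity was measured fluorogenically using 5 μg lysate; IC50 derived.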

A short description of assay [12]: Inhibition of postglutamylpeptidase hydrolysis-like activity of proteasome by fluorogenic assay. It counts as subcellular.
For assay [13], the species on record is Oryctolagus cuniculus. Kind of assay: Irreversible inhibition of rabbit 20S proteasome activity at 10 uM after 30 mins measured after 4 hrs of dialysis. The procedure, abridged: as §2

The source made the active and inactive calls. The calls are words filed in the database; no cut-off is given here. Some results are limits rather than exact numbers.

Broadly, the IC50 is the concentration at which inhibition is half-maximal. In general, inhibition refers to the change of the read-out against control, counted positive when it falls. With `O=S(=O)(Nc1cc(Sc2ncn[nH]2)c(O)c2ccccc12)c1ccc(-c2ccccc2)s1`, the IC50 in [1] was 2.35 µM; in [2] it was 0.73 µM. The compound also yielded an inhibition in assay [3] of over 70%.
With `O=S(=O)(Nc1cc(Sc2nnn[nH]2)c(O)c2ccccc12)c1ccc(Cl)cc1`, the IC50 in [1] was 0.75 µM; in [2], 0.57 µM. This compound also yielded an inhibition in assay [3] of over 70%.
For `O=S(=O)(Nc1cc(I)c(O)c2ccccc12)c1cccs1`, the IC50 in assay [2] is over 30 µM.
On to `O=S(=O)(Nc1cc(Sc2ncn[nH]2)c(O)c2ccccc12)c1ccc(C2CCCCC2)cc1`, for which the IC50 stood at 7 µM in assay [1] and 0.3 µM in [2]. The inhibition in assay [3] is over 70%.
`O=C(O)CS(=O)(=O)c1cc(NS(=O)(=O)c2cccs2)c2ccccc2c1O`: in assay [2], the IC50 was over 100 µM.
As for `O=S(=O)(Nc1cc(Sc2ncn[nH]2)c(O)c2ccccc12)c1ccc(-c2ccc(F)cc2)cc1`, the figures for the IC50 in [1] and in assay [2] were 2.37 µM and 0.18 µM, respectively. Also, the inhibition in assay [3] was over 70%.
Turning to `O=S(=O)(Nc1cc(Cl)c(O)c2ccccc12)c1cccs1`, in assay [2], the IC50 was over 30 µM.
Turning to `O=S(=O)(Nc1cc(Sc2nnn[nH]2)c(O)c2ccccc12)c1ccc(Cl)s1`, the IC50 in [1] was 1.1 µM; in assay [2], 0.63 µM. Also, the inhibition in [3] was over 70%.
For `O=S(=O)(Nc1cc(Sc2nnn[nH]2)c(O)c2ccccc12)c1ccc(-c2ccccn2)s1` the same measures were 1.55 µM, 0.48 µM and over 70%.
With `O=S(=O)(Nc1cc(Sc2nnn[nH]2)c(O)c2ccccc12)c1ccc(Cl)c(Cl)c1`, the IC50 amounted to 0.57 µM in assay [1] and 0.54 µM in [2]. The compound further returned an inhibition in assay [3] of over 70%.
Turning to `O=C(O)COc1cc(NS(=O)(=O)c2cccs2)c2ccccc2c1O`, in [2], the concentration for half-maximal inhibition (IC50) was over 100 µM.
In the case of `O=S(=O)(Nc1cc(Sc2nnn[nH]2)c(O)c2ccccc12)c1ccc(C2CCCCC2)cc1`, the concentration for half-maximal inhibition (IC50) in assay [1] came out at 1.85 µM; in assay [2], 0.23 µM. This compound gave an inhibition in assay [3] of over 70%.
In [2], `O=S(=O)(Nc1cc(Br)c(O)c2ccccc12)c1cccs1` displayed an IC50 of over 30 µM.
In the case of `O=S(=O)(Nc1cc(Sc2nnn[nH]2)c(O)c2ccccc12)c1ccc2ccccc2c1`, the IC50 in [1] worked out at 1.35 µM; in assay [2], 0.4 µM. Moreover, the inhibition in assay [3] was over 70%.
The compound `CCOC(=O)CSc1cc(NS(=O)(=O)c2cccs2)c2ccccc2c1O` gave an IC50 in assay [2] of over 10 µM.
Same read-out and setting: as for `O=S(=O)(Nc1ccc(O)c2ccccc12)c1cccs1`, the figure is over 30 µM.
Regarding `O=S(=O)(Nc1cc(Sc2ncn[nH]2)c(O)c2ccccc12)c1ccc2ccccc2c1`, the IC50 in [1] amounted to 2 µM; in [2], 0.3 µM. Besides, in assay [3], the inhibition was over 70%.
Regarding `CN(C)C(=O)CCSc1cc(NS(=O)(=O)c2cccs2)c2ccccc2c1O`, the IC50 in [2] is over 5 µM.
As for `O=S(=O)(Nc1cc(Sc2nnn[nH]2)c(O)c2ccccc12)c1ccccc1`, the figures for the IC50 in assay [1] and in [2] were 1.38 µM and 0.6 µM, respectively. In [3], this compound returned an inhibition of over 70%.
For `O=S(=O)(Nc1cc(Sc2ncn[nH]2)c(O)c2ccccc12)c1ccc(Oc2ccccc2)cc1` the same measures were 4.2 µM, 0.15 µM and over 70%.
The like results for `O=S(=O)(Nc1cc(Sc2ncn[nH]2)c(O)c2ccccc12)c1ccc(-c2ccc(C(F)(F)F)cc2)cc1` were, in that order, 7.2 µM, 2.47 µM and over 70%.
Regarding `O=S(=O)(Nc1cc(Sc2ncn[nH]2)c(O)c2ccccc12)c1ccn(S(=O)(=O)c2ccccc2)c1`, the inhibition in [4] was under 70%; in assay [3], over 70%. Besides, inhibition in assay [2] was half-maximal at 1.61 µM (IC50).
Turning to `CCOc1cc(NS(=O)(=O)c2cccs2)c2ccccc2c1O`, the IC50 in assay [2] was over 5 µM.
With `O=S(=O)(Nc1cc(Sc2nnn[nH]2)c(O)c2ccccc12)c1ccc(-c2ccccc2)cc1`, the IC50 in assay [1] came out at 4.8 µM; in [2], 0.22 µM. The compound further had an inhibition in assay [3] of over 70%.
On to `COc1ccc(-c2ccc(S(=O)(=O)Nc3cc(Sc4nnn[nH]4)c(O)c4ccccc34)cc2)cc1`, for which the IC50 is 2.8 µM in assay [1] and 0.4 µM in [2]. Also, the inhibition in [3] was over 70%.
`O=S(=O)(Nc1cc(Sc2nnn[nH]2)c(O)c2ccccc12)c1ccc(-c2ccc(C(F)(F)F)cc2)cc1`: in the assay listed under Oryctolagus cuniculus [5], the inhibition entry is “Active”. Besides, the IC50 came to 1.14 µM in assay [1]; 15.6 µM in assay [7]; 0.88 µM in assay [2]; 17 µM in the assay with MDA-MB-468 [8]; 1.01 µM in assay [10]; 0.44 µM in assay [11]. For the same compound, the inhibition in the assay filed under Oryctolagus cuniculus [6] was 73%; in the assay with MDA-MB-468 [9], “Dose-dependent effect”; in assay [3], over 70%.
Take `O=S(=O)(Nc1cc(Sc2ncn[nH]2)c(O)c2ccccc12)c1cccs1`: the inhibition in assay [4] is under 70%; in [3], over 70%.
In the case of `O=S(=O)(Nc1cc(Sc2ncn[nH]2)c(O)c2ccccc12)c1cccc2ccccc12`, the results for the inhibition in assay [4] and in [3] were under 70% and over 70%, respectively. For the same compound, in assay [2], the IC50 was 0.65 µM.
For `O=S(=O)(Nc1cc(Sc2nnn[nH]2)c(O)c2ccccc12)c1ccc(-c2ccccc2)s1`, the IC50 in assay [1] stood at 0.55 µM; in [2], 0.23 µM. The same compound registered an inhibition in [3] of over 70%.
For `CCCCCc1ccc(S(=O)(=O)Nc2cc(Sc3nnn[nH]3)c(O)c3ccccc23)cc1` the same measures were 1.45 µM, 0.47 µM and over 70%.
As to `O=S(=O)(Nc1cc(Sc2ncn[nH]2)c(O)c2ccccc12)c1ccc(S(=O)(=O)c2ccccc2)s1`, the inhibition in assay [4] is under 70%; in assay [3], over 70%. Moreover, the IC50 in [2] was found to be 1.97 µM.
As to `CCSc1cc(NS(=O)(=O)c2cccs2)c2ccccc2c1O`, the half-inhibitory concentration (IC50) in assay [2] is over 5 µM.
`O=S(=O)(Nc1cc(SCCO)c(O)c2ccccc12)c1cccs1` registered a concentration for half-maximal inhibition (IC50) in assay [2] of over 5 µM.
`O=S(=O)(Nc1cc(Sc2nnn[nH]2)c(O)c2ccccc12)c1cccs1`: the IC50 in assay [1] turned out to be 0.2 µM; in assay [2] it was 0.51 µM. The compound further had an inhibition in assay [3] of over 70%.
The like results for `O=S(=O)(Nc1cc(Sc2nnn[nH]2)c(O)c2ccccc12)c1ccc(-c2ccc(F)cc2)cc1` were, in that order, 2 µM, 0.23 µM and over 70%.
As to `O=C(O)CSc1cc(NS(=O)(=O)c2cccs2)c2ccccc2c1O`, the inhibition entry in the assay listed under Oryctolagus cuniculus [5] was “Active”. The IC50 came to 8.1 µM in assay [12], 3 µM in assay [2], 7.22 µM in assay [10] and 3.54 µM in assay [11]. Besides, the inhibition in the assay listed under Oryctolagus cuniculus [6] is 68%; in [4] it was under 70%; in [3] it was over 70%.
`CC(C)C[C@H](NC(=O)[C@H](Cc1ccccc1)NC(=O)c1cnccn1)B(O)O`: in the assay listed under Oryctolagus cuniculus [13], the inhibition result was “inactive”. This compound yielded an inhibition in the assay listed under Oryctolagus cuniculus [6] of 87%.
`O=C(O)CCSc1cc(NS(=O)(=O)c2cccs2)c2ccccc2c1O` had an IC50 in assay [2] of 5.7 µM.
Regarding `O=S(=O)(Nc1cc(Sc2nnn[nH]2)c(O)c2ccccc12)c1ccc(Oc2ccccc2)cc1`, the IC50 in [1] is 1.3 µM; in assay [2], 0.22 µM. Also, in assay [3], the inhibition is over 70%.
With `Cn1nnnc1Sc1cc(NS(=O)(=O)c2cccs2)c2ccccc2c1O`, the inhibition in [4] is under 70%; in assay [3], over 70%. This compound also gave an IC50 in assay [2] of 4.2 µM.
On to `O=C(O)c1ccccc1Sc1cc(NS(=O)(=O)c2cccs2)c2ccccc2c1O`, for which the inhibition was under 70% in [4] and over 70% in [3]. This compound showed an IC50 in assay [2] of 4.05 µM.
Consider `O=S(=O)(Nc1cc(Sc2ncn[nH]2)c(O)c2ccccc12)c1ccc(-c2ccccc2)cc1`, for which the IC50 in assay [1] stood at 4.22 µM; in [2] it was 0.28 µM. Also, the inhibition in assay [3] was over 70%.
`CNC(=O)CCSc1cc(NS(=O)(=O)c2cccs2)c2ccccc2c1O`: the IC50 in assay [2] was over 5 µM.
For `O=C(O)CSc1ccc(NS(=O)(=O)c2cccs2)c2ccccc12`, the IC50 in [2] is over 100 µM.
